Source: PubChem BioAssay
Activity calls are given as the source filed them.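 The calls were made as follows: active = duplicate-averaged activation above buffer control mean plus 5 SD of those controls; inactive = the rest.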

Assay: nonspecific flux increase, KCNQ1-free cells – parental CHO cells, counter-screen for KCNQ1 potentiator project (AID 493006);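 as to activation: fluorescence ratio of max minus min over baseline after K+ and Tl+ depolarization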
Conditions: parental CHO-K1 cells, FluxOR thallium flux, at 10 µM; stronger effect = higher value
In short: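 Material: parental CHO-K1 cells, FluxOR dye-loaded; Also added: Potassium/thallium depolarization pulse; Schedule: overnight 37 °C plating, 90 min dye, 20 min dark compound; Signal: kinetic FluxOR fluorescence, 10 s baseline, 110 s after stimulus.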

Row | Compound | outcome | activation
1 | Oc1c(N=NC(=S)Nc2ccccc2F)c2ccccc2n1Cc1cccc(Cl)c1 | inactive | –
2 | COC(=O)[C@H](C)NC(=O)Nc1cc(Cl)ccc1C | inactive | –
3 | Cc1ccc(-n2c(-c3ccc(Cl)cc3)n[nH]c2=S)c(C)c1 | inactive | –
4 | Cc1ccc(C)c(NC(=S)NNC(=O)c2csc(C(C)C)c2)c1 | – | 162% (active)
5 | CC(CNC(=O)COc1ccccc1)OC(=O)Nc1ccc(Cl)c(Cl)c1 (stereo not given) | inactive | –
6 | COc1ccc(/C=C(\NC(=O)c2cccs2)C(=O)N2CCOCC2)cc1OC | – | 137% (active)
7 | CNCCC=C1c2ccccc2CCc2ccccc21 | – | 150% (active)
8 | O=C(Nc1cccc(-c2nnc(-c3ccco3)o2)c1)c1ccccc1 | inactive | –
9 | O=C(N1CCOCC1)N1CCC(n2nnc3ccccc32)CC1 | inactive | –
10 | CCOC(=O)c1sc(NC(=O)c2ccccc2C(=O)O)c(C(=O)OCC)c1C | inactive | –
11 | CC(=O)c1ccc(NC(=S)NC(=O)c2c(Cl)c(C)nn2C)cc1 | inactive | –
12 | O=C(NNc1c2ccccc2nc2ccccc12)c1ccccc1Cl | inactive | –
13 | COc1ccc(O)c(C(=O)c2cnn(-c3ccc(Cl)cc3)c2)c1 | inactive | –
14 | COC(=O)c1cc(-c2cc(OC)ccc2OC)nc2c1c(=O)n(C)c(=O)n2Cc1ccccc1 | inactive | –
15 | CCOC(=O)C1CCN(C(=O)COC(=O)c2cc(-c3cccs3)nn2-c2ccccc2)CC1 | inactive | –
16 | CC1CN(C(=O)C2CC(=O)N(c3ccc(Cl)cc3)C2)CC(C)O1 (stereo not given) | inactive | –
17 | CCOC(=O)CS(=O)(=O)c1nc(-c2ccc(F)cc2)cc(C(F)(F)F)n1 | inactive | –
18 | CN(C(=S)NC(=O)c1ccc(F)cc1)C1CCCCC1 | – | 154% (active)
19 | CCOc1ccccc1NC1=C(Cl)C(=O)N(c2ccccc2)C1=O | inactive | –
20 | C=CCNC(=S)NNC(=O)COc1c(Cl)cc(Cl)cc1Cl | inactive | –

Row | Compound | outcome | activation
21 | CC(C)COc1ccc(-c2nn(-c3ccccc3)cc2/C=C2/SC(=S)N(CC(=O)O)C2=O)cc1 | inactive | –
22 | Cc1ccc(C(=O)C2=C(O)C(=O)N(CCCN3CCOCC3)C23C(=O)N(C)c2ccccc23)o1 (stereo not given) | inactive | –
23 | Cc1ccc(C(=O)CC(=O)c2ccc(C)cc2O)cc1 | inactive | –
24 | O=[N+]([O-])c1ccc(C(O)C(CO)NC(=S)Nc2ccccc2)cc1 (stereo not given) | inactive | –
25 | CSc1cccc(NC(=O)CN2C(=O)c3ccccc3S2(=O)=O)c1 | inactive | –
26 | O=C(CCSc1ccccc1)Nc1ccc(S(=O)(=O)Nc2ncccn2)cc1 | inactive | –
27 | Cc1cccc(N(CC(=O)NC2CCCC2)C(=O)c2csnn2)c1C | inactive | –
28 | CCc1ccc(NC(=O)C2CCN(C(=O)[C@@H]3Cc4ccccc4CN3)CC2)cc1 | inactive | –
29 | S=c1[nH]c2ccccc2c2ccccc12 | – | 148% (active)
30 | Cc1cc(N2CCOCC2)nc(SCC(=O)c2ccc(Cl)cc2)n1 | inactive | –
31 | Cn1c(N/N=C/c2cccs2)cc(=O)n(C)c1=O | inactive | –
32 | COC(=O)c1ccc(CNC(=O)CSc2nc3sc(C)c(C)c3c(=O)n2C)o1 | – | 268% (active)
33 | COC(=O)C1CCN(C(=O)Nc2ccc(OC)cc2)CC1 | – | 144% (active)
34 | COCC(=O)NC1CC2CCC(C1)N2C(=S)Nc1ccccc1C(=O)OC (stereo not given) | inactive | –
35 | CN(C)CCCNc1cc(-c2ccccc2)nc2cc(-c3cccc(F)c3)nn12 | – | 180% (active)
36 | CC(=O)n1cc(N(C(=O)CCl)c2ccc(C)cc2)c2ccccc21 | inactive | –
37 | CC(C)(C)c1ccc(CN2N=Nc3ccccc3S2(=O)=O)cc1 | inactive | –
38 | CCCCNC(=O)CNC(=O)c1nn(-c2ccc(OC)cc2OC)c(=O)c2ccccc12 | inactive | –
39 | N=C1/C(=C\c2ccc(-c3cccc(Cl)c3)o2)C(=O)N=C2SC=C(c3ccccc3)N12 | inactive | –
40 | CN(Cc1cccnc1)C(=O)Cc1ccc(NS(=O)(=O)c2cccc(C(F)(F)F)c2)cc1 | inactive | –
